How the values were obtained:
[1] = target: Human immunodeficiency virus type 1 reverse transcriptase (Human immunodeficiency virus 1, UniProt Q72547); assay: Inhibition of RNA-dependent DNA polymerase activity of wild type HIV1 reverse transcriptase
[2] = target: Human immunodeficiency virus type 1 reverse transcriptase (Human immunodeficiency virus 1, UniProt Q72547, K103N); assay: Inhibition of RNA-dependent DNA polymerase activity of HIV1 reverse transcriptase K103N mutant
[3] = target: Human immunodeficiency virus type 1 reverse transcriptase (Human immunodeficiency virus 1, UniProt Q72547, Y181C); assay: Inhibition of RNA-dependent DNA polymerase activity of HIV1 reverse transcriptase Y181C mutant
[4] = tested on: Human immunodeficiency virus 1; assay: Antiviral activity against HIV1 NL4-3 in HeLaP4 reporter cell assessed as virus replication by FluorAceTM beta-galactosidase reporter assay; type: functional, organism-based; settings: Human immunodeficiency virus 1, NL4-3, HeLaP4
Outline: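 Antiviral IC50 reported as the geometric mean of at least three independent experiments, with standard deviation given.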

[5] = Metabolic stability in human liver microsomes assessed as half life; type: ADME, Microsome
[6] = Metabolic stability in human hepatocytes assessed as half life; type: ADME, cell-based, Liver, Hepatocyte
[7] = Cytotoxicity against human HeLaP4 cells; type: cell-based

| Structure (SMILES) | IC50 [1] [µM] | IC50 [2] [µM] | IC50 [3] [µM] | IC50 [4] [µM] | half-life [5] [h] | half-life [6] [h] | CC50 [7] [µM] |
| --- | --- | --- | --- | --- | --- | --- | --- |
| CCc1n[nH]c2ccc(F)c(Oc3cc(C#N)cc(C#N)c3)c12 | 0.025 | 0.183 | 0.032 | 0.0046 | > 2 | > 6 | > 100 |
| Cc1n[nH]c2ccc(F)c(Oc3cc(C#N)cc(C#N)c3)c12 | 0.05 | – | 0.145 | 0.014 | > 2 | > 6 | > 100 |
| Cc1n[nH]c2cccc(Oc3cc(C#N)cc(C#N)c3)c12 | 0.332 | – | – | – | – | – | – |
| CCc1n[nH]c2cccc(Oc3cc(C#N)cc(C#N)c3)c12 | 0.112 | – | – | – | – | – | – |
| COCc1n[nH]c2cccc(Oc3cc(C#N)cc(C#N)c3)c12 | 1.67 | – | – | – | – | – | – |
| Cc1n[nH]c2ccc(Cl)c(Oc3cc(C#N)cc(C#N)c3)c12 | 0.399 | – | – | – | – | – | – |
| CNCc1n[nH]c2cccc(Oc3cc(C#N)cc(C#N)c3)c12 | > 30 | – | – | – | – | – | – |
| Cc1n[nH]c2c(CO)ccc(Oc3cc(C#N)cc(C#N)c3)c12 | 0.071 | 1.27 | – | 0.014 | > 2 | 0.183 | > 100 |
| CC(C)c1nc(COC(N)=O)n(Cc2ccncc2)c1Sc1cc(Cl)cc(Cl)c1 [CAPRAVIRINE] | – | – | – | 0.0005 | 0.125 | – | – |
| O=C1Nc2ccc(Cl)cc2[C@@](C#CC2CC2)(C(F)(F)F)O1 [EFAVIRENZ] | – | – | – | 0.0004 | – | – | – |
